Measurements reported in ChEMBL document CHEMBL1122150, “Synthesis and biological activity of benzothiazolo- and benzoxazolo[3,2-a]quinolinium salts” (1982).

Tests used:
[1] = tested on: HeLa; assay: The cytotoxic activity was determined against HeLa cell line; format: functional, Mus musculus; conditions: Homo sapiens, read-out: ED50 (the source's name)
In short: (§1)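 KB or HeLa monolayers were grown in Eagle's MEM with 10% fetal calf serum and subcultured every 6–7 days. Drugs were suspended in sterile 0.5% carboxymethylcellulose. 6-Mercaptopurine at 1 μM was the positive control in every run. Cytotoxic concentration is expressed in μg/mL.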

[2] = tested on: KB; assay: The cytotoxic activity was determined against KB cell line.; format: functional, Mus musculus; conditions: Homo sapiens, read-out: ED50 (the source's name); in short: as §1
[3] = tested on: Mus musculus; assay: No of survivors was determined for P-388 ascitic leukemia in mice, at a dose of 100 mg/kg; 6/6; format: functional
[4] = tested on: Mus musculus; assay: Long term survivors/no of treated mice was determined for Ehrlich Ascites tumor after intraperitoneal administration at a dose of 250 mg/kg in mice; 15/18
[5] = tested on: Mus musculus; assay: Antitumor activity against Ehrlich Ascites tumor after intraperitoneal administration at a dose of 90 mg/kg in mice; 3/5; format: functional
[6] = tested on: Mus musculus; assay: Percentage of treated /control was determined against P-388 ascitic leukemia in […] mice, at a dose of 200 mg/kg; format: functional
In short: (§2)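 Female BDF1 mice bearing P-388 ascitic leukemia, run per standard NCI protocol. Single ip dose on day 1, suspended in 0.9% NaCl with 0.10% Tween 80 and serially diluted in saline. T/C% = median survival time of treated mice / median survival of controls × 100. 5-Fluorouracil at 200 mg/kg as positive control. Groups of 6; mean of three tests.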

[7] = tested on: Mus musculus; assay: Number of toxic death/ no of treated was determined for P-388 ascitic leukemia in mice, at a dose of 400 mg/kg; 6/6; format: functional
[8] = tested on: Mus musculus; assay: Percentage of treated /control was determined for Ehrlich Ascites tumor after intraperitoneal administration at a dose of 200 mg/kg in mice; format: functional
In short: (§3)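 Female Albino Swiss mice, five to six weight-matched per group, implanted ip with 1×10^6 viable Ehrlich ascites cells (Trypan blue count). Single ip dose 24 h after implantation (day 1), suspended in 0.9% NaCl with 0.10% Tween 80 and serially diluted in saline. T/C% read at day 12. Survival followed 60 days. Mean of three tests (two at 90 and 100 mg/kg).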

[9] = tested on: Mus musculus; assay: Long term survivors/no of treated mice was determined for Ehrlich Ascites tumor after intraperitoneal administration at a dose of 90 mg/kg in mice; 5/10; format: functional
[10] = tested on: Mus musculus; assay: Antitumor activity against Ehrlich Ascites tumor after intraperitoneal administration at a dose of 150 mg/kg in mice; 6/6; format: functional
[11] = tested on: Mus musculus; assay: Antitumor activity against Ehrlich Ascites tumor after intraperitoneal administration at a dose of 250 mg/kg in mice; 6/6; format: functional
[12] = tested on: Mus musculus; assay: Percentage of treated /control was determined for Ehrlich Ascites tumor after intraperitoneal administration at a dose of 150 mg/kg in mice; format: functional; in short: as §3
[13] = tested on: Mus musculus; assay: Long term survivors/no of treated mice was determined for Ehrlich Ascites tumor after intraperitoneal administration at a dose of 100 mg/kg in mice; 12/12; format: functional
[14] = tested on: Mus musculus; assay: Long term survivors/no of treated mice was determined for Ehrlich Ascites tumor after intraperitoneal administration at a dose of 200 mg/kg in mice; 18/18
[15] = tested on: Mus musculus; assay: Antitumor activity against P-388 ascitic leukemia in mice, at a dose of 200 mg/kg; 6/6; format: functional
[16] = tested on: Mus musculus; assay: Antitumor activity against P-388 ascitic leukemia in mice, at a dose of 400 mg/kg; 0/6; format: functional
[17] = tested on: Mus musculus; assay: Percentage of treated /control was determined for Ehrlich Ascites tumor after intraperitoneal administration at a dose of 250 mg/kg in mice; format: functional; in short: as §3
[18] = tested on: Mus musculus; assay: Percentage of treated /control was determined against P-388 ascitic leukemia in mice, at a dose of 100 mg/kg; format: functional; in short: as §2
[19] = tested on: Mus musculus; assay: Antitumor activity against Ehrlich Ascites tumor after intraperitoneal administration at a dose of 400 mg/kg in mice; 0/6; format: functional
[20] = tested on: Mus musculus; assay: No of survivors was determined for Ehrlich Ascites tumor after intraperitoneal administration at a dose of 100 mg/kg in mice; 6/6; format: functional
[21] = tested on: Mus musculus; assay: Long term survivors/no of treated mice was determined for Ehrlich Ascites tumor after intraperitoneal administration at a dose of 150 mg/kg in mice; 15/18
[22] = tested on: Mus musculus; assay: Percentage of treated /control was determined for Ehrlich Ascites tumor after intraperitoneal administration at a dose of 100 mg/kg in mice; format: functional; in short: as §3
[23] = tested on: Mus musculus; assay: Percentage of treated /control was determined for Ehrlich Ascites tumor after intraperitoneal administration at a dose of 90 mg/kg in mice; format: functional; in short: as §3
[24] = tested on: Mus musculus; assay: Antitumor activity against Ehrlich Ascites tumor after intraperitoneal administration at a dose of 200 mg/kg in mice; 6/6; format: functional
[25] = tested on: Mus musculus; assay: Number of toxic death/ no of treated mice was determined for Ehrlich Ascites tumor after intraperitoneal administration at a dose of 400 mg/kg in mice; 6/6; format: functional
[26] = tested on: P388; assay: Percentage of treated /control was determined against P-388 leukemia in […] mice, at a dose of 320 mg/kg; format: functional, Mus musculus
[27] = tested on: P388; assay: Percentage of treated /control was determined against P-388 leukemia in […] mice, at a dose of 100 mg/kg; format: functional, Mus musculus; in short: as §2

O=[N+]([O-])c1ccc2c(ccc3oc4ccccc4[n+]32)c1.[O-][Cl+3]([O-])([O-])[O-]
EC50 [1]: 15 µg/mL
EC50 [2]: 12 µg/mL

O=[N+]([O-])c1ccc2c(ccc3sc4ccccc4[n+]32)c1.[O-][Cl+3]([O-])([O-])[O-]
Survival [3]: 6
LTS [4]: 15
Survival [5]: 3
EC50 [1]: 0.9 µg/mL
T/C [6]: 218%
Toxicity [7]: 6
T/C [8]: -6.2%
LTS [9]: 5
Survival [10]: 6
Survival [11]: 6
T/C [12]: -0.4%
LTS [13]: 12
LTS [14]: 18
Survival [15]: 6
Survival [16]: 0
T/C [17]: -2.5%
EC50 [2]: 0.6 µg/mL
T/C [18]: 153%
Survival [19]: 0
Survival [20]: 6
LTS [21]: 15
T/C [22]: 35.8%
T/C [23]: 57.3%
Survival [24]: 6
Toxicity [25]: 6

COc1cc2c(ccc3c4cc(OC)c(OC)cc4c[n+](C)c23)cc1O.[Cl-] [FAGARONINE]
T/C [26]: 290%
EC50 [2]: 0.7 µg/mL

COc1cc2c[n+](C)c3c4cc5c(cc4ccc3c2cc1OC)OCO5.[Cl-] [NITIDINE CHLORIDE]
T/C [27]: 129%
